Assay results: ChEMBL document CHEMBL5154931, “Structure-Activity Relationships of 8-Hydroxyquinoline-Derived Mannich Bases with Tertiary Amines Targeting Multidrug-Resistant Cancer” (J Med Chem, 2022)

Experiments:
Assay type in all cases: functional
[1] = Selectivity ratio of IC50 for cytotoxicity against human MES-SA cells assessed as cell growth inhibition to IC50 for cytotoxicity against multidrug resistance human MES-SA/Dx5 cells assessed as cell growth inhibition
[2] = Selectivity ratio of IC50 for cytotoxicity against human A-431 cells assessed as cell growth inhibition to IC50 for cytotoxicity against human A-431 cells expressing ABCB1 assessed as cell growth inhibition
[3] = Selectivity ratio of IC50 for cytotoxicity against human MES-SA cells assessed as cell growth inhibition in presence of P-gp inhibitor Tariquidar to IC50 for cytotoxicity against multidrug resistance human MES-SA/Dx5 cells assessed as cell growth inhibition in presence of P-gp inhibitor Tariquidar
[4] = test system: MES-SA/Dx5; experiment: Cytotoxicity against multidrug resistance human MES-SA/Dx5 cells assessed as cell growth inhibition incubated for 72 hrs in presence of P-gp inhibitor Tariquidar by PrestoBlue reagent based cell viability assay; settings: MES-SA/Dx5, 72 h
Summary of the method: (§1)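 MES-SA and doxorubicin-selected MES-SA/Dx5 cells in DMEM with 10% FBS, 5 mmol/L glutamine, penicillin/streptomycin; 5000 cells/well attached 24 h, serial compound dilutions for 72 h, with or without 1 μM tariquidar. 5% PrestoBlue added after supernatant removal, 1 h at 37 °C, read ex 555/em 585 nm. Mean IC50 with SD, 2–53 independent assays.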

[5] = test system: MES-SA; experiment: Cytotoxicity against human MES-SA cells assessed as cell growth inhibition incubated for 72 hrs in presence of P-gp inhibitor Tariquidar by PrestoBlue reagent based cell viability assay; summary of the method: as §1
[6] = test system: MES-SA; experiment: Cytotoxicity against human MES-SA cells assessed as cell growth inhibition incubated for 72 hrs by PrestoBlue reagent based cell viability assay; summary of the method: as §1
[7] = test system: MES-SA/Dx5; experiment: Cytotoxicity against multidrug resistance human MES-SA/Dx5 cells assessed as cell growth inhibition incubated for 72 hrs by PrestoBlue reagent based cell viability assay; settings: MES-SA/Dx5, 72 h; summary of the method: as §1
[8] = test system: A-431; experiment: Cytotoxicity against human A-431 cells assessed as cell growth inhibition after 72 hrs by PrestoBlue reagent based cell viability assay; settings: A-431, 72 h
Summary of the method: (§2)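 A431 and retrovirally P-gp (ABCB1)-transduced A431 cells kept in supplemented DMEM; 5000 cells/well attached 24 h, then serial compound dilutions for 72 h. Medium removed, 5% PrestoBlue (resazurin) added, 1 h at 37 °C, fluorescence ex 555/em 585 nm.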

[9] = test system: A-431; experiment: Cytotoxicity against human A-431 cells expressing ABCB1 assessed as cell growth inhibition incubated for 72 hrs by PrestoBlue reagent based cell viability assay; settings: A-431, 72 h; summary of the method: as §2

In the case of `Oc1ccc(CN2CCOCC2)c2cccnc12`, the “Ratio IC50” value [1] is reported as 0.7.
With `CCN(CC)Cc1ccc2cccnc2c1O` the “Ratio IC50” value [2] was 2.7.
With `CCOCc1cc(CN2CCCC2)c(O)c2ncccc12` the “Ratio IC50” value [3] was 1.7 and the “Ratio IC50” value [2] was 6.
In the case of `Oc1c(CN2CCN(c3ccccn3)CC2)cc(Cl)c2cccnc12`, the “Ratio IC50” value [2] is reported as 1.2.
In the case of `Oc1c(CN2CCOCC2)cc(Br)c2cccnc12`, the “Ratio IC50” value [1] is reported as 2.5, the “Ratio IC50” value [3] is reported as 1.5 and the “Ratio IC50” value [2] is reported as 3.1.
With `Oc1c(CN2CCCCC2)cc(Cl)c2cccnc12` the “Ratio IC50” value [2] was 3.9.
In the case of `Cc1ccc(C(c2cc(Cl)c3cccnc3c2O)N2CCCC2)cc1` (stereo unspecified), the “Ratio IC50” value [1] is reported as 2.3.
For `COCc1cc(CN2CCC(C)CC2)c(O)c2ncccc12`, the “Ratio IC50” value [3] was 1.4 and the “Ratio IC50” value [2] was 6.1.
For `Oc1c(C(c2ccccc2)N2CCOCC2)ccc2cccnc12` (stereo unspecified), the “Ratio IC50” value [1] was 1.8.
For `COCc1cc(CN2CCN(c3ccccc3)CC2)c(O)c2ncccc12`, the “Ratio IC50” value [1] was 2.2 and the “Ratio IC50” value [2] was 3.9.
In the case of `CC1CCN(Cc2cc(Cl)c3cccnc3c2O)CC1`, the “Ratio IC50” value [2] is reported as 6.1.
In the case of `Oc1c(C(c2ccccn2)N2CCOCC2)ccc2cccnc12` (stereo unspecified), the “Ratio IC50” value [1] is reported as 1.6.
In the case of `CCN1CCN(C(c2cccnc2)c2ccc3cccnc3c2O)CC1` (stereo unspecified), the “Ratio IC50” value [1] is reported as 2.1 and the “Ratio IC50” value [3] is reported as 1.
With `Oc1c(C(c2ccncc2)N2CCCCC2)ccc2cccnc12` (stereo unspecified) the “Ratio IC50” value [1] was 1.9 and the “Ratio IC50” value [2] was 7.8.
With `CC(C)OCc1cc(CN2CCN(c3ccccc3)CC2)c(O)c2ncccc12` the “Ratio IC50” value [1] was 4.3, the “Ratio IC50” value [3] was 1.5 and the “Ratio IC50” value [2] was 3.9.
With `Oc1c(CN2CCN(c3ccc(F)cc3)CC2)cc(Cl)c2cccnc12` the “Ratio IC50” value [2] was 1.3.
With `Oc1ccc(CN2CCCCCC2)c2cccnc12` the “Ratio IC50” value [1] was 1.2.
For `CN1CCN(C(c2ccccn2)c2cc(Cl)c3cccnc3c2O)CC1` (stereo unspecified), the “Ratio IC50” value [1] was 1.2 and the “Ratio IC50” value [2] was 2.8.
For `Oc1c(C(c2cccnc2)N2CCCC2)ccc2cccnc12` (stereo unspecified), the “Ratio IC50” value [1] was 1.8.
With `Oc1c(CN2CCCCCC2)cc(Cl)c2cccnc12` the “Ratio IC50” value [3] was 1.3 and the “Ratio IC50” value [2] was 2.1.
With `Oc1c(CN2CCCC2)cc(Br)c2cccnc12` the “Ratio IC50” value [1] was 9.8, the IC50 [4] was 2.69 µM and the “Ratio IC50” value [3] was 1.5. For the same compound, the “Ratio IC50” value [2] was 2.9.
With `Oc1c(CN2CCN(c3ccccc3)CC2)cc(Cl)c2cccnc12` the “Ratio IC50” value [1] was 6 and the “Ratio IC50” value [2] was 1.3.
With `Oc1c(C(c2cccs2)N2CCOCC2)cc(Cl)c2cccnc12` (stereo unspecified) the “Ratio IC50” value [1] was 0.6.
In the case of `Oc1cccc2cccnc12` [OXYQUINOLINE], the “Ratio IC50” value [3] is reported as 2.3.
With `Cc1ccccc1N1CCN(Cc2ccc(O)c3ncccc23)CC1` the “Ratio IC50” value [2] was 0.7.
For `CN1CCN(C(c2ccncc2)c2ccc3cccnc3c2O)CC1` (stereo unspecified), the “Ratio IC50” value [3] was 1.6.
In the case of `Oc1c(CN2CCCC2)ccc2cccnc12`, the “Ratio IC50” value [2] is reported as 5.2.
For `CCN1CCN(C(c2cc(Cl)c3cccnc3c2O)N2CCCC2)CC1` (stereo unspecified), the IC50 ([5]; read-out: pIC50 (converted)) was 3.31 µM, the IC50 ([6]; read-out: pIC50 (converted)) was 3.31 µM and the “Ratio IC50” value [1] was 2.8. For the same compound, the IC50 ([7]; read-out: pIC50 (converted)) was 1.17 µM, the IC50 [4] was 2.45 µM and the “Ratio IC50” value [3] was 1.3. The IC50 [8] was 8.71 µM, the IC50 [9] was 5.13 µM and the “Ratio IC50” value [2] was 1.7.
In the case of `CCN1CCN(C(c2ccccn2)c2cc(Cl)c3cccnc3c2O)CC1` (stereo unspecified), the “Ratio IC50” value [1] is reported as 1.2.
For `CN1CCN(C(c2cccs2)c2ccc3cccnc3c2O)CC1` (stereo unspecified), the “Ratio IC50” value [1] was 0.8.
For `CCOCc1cc(CN2CCN(C)CC2)c(O)c2ncccc12`, the “Ratio IC50” value [3] was 1.3 and the “Ratio IC50” value [2] was 2.9.
With `CCOCc1cc(CN2CCN(c3ccccc3)CC2)c(O)c2ncccc12` the “Ratio IC50” value [3] was 1.5 and the “Ratio IC50” value [2] was 3.1.
In the case of `Oc1c(C(c2ccccn2)N2CCCCC2)cc(Cl)c2cccnc12` (stereo unspecified), the “Ratio IC50” value [3] is reported as 2.5 and the “Ratio IC50” value [2] is reported as 2.1.
For `CCCOCc1cc(CN2CCCCC2)c(O)c2ncccc12`, the “Ratio IC50” value [3] was 1.5 and the “Ratio IC50” value [2] was 4.6.
For `CCN1CCN(Cc2ccc(O)c3ncccc23)CC1`, the “Ratio IC50” value [1] was 0.8.
With `CCCCOCc1cc(CN2CCN(C)CC2)c(O)c2ncccc12` the “Ratio IC50” value [2] was 2.4.
In the case of `CCN1CCN(C(c2cccnc2)c2cc(Cl)c3cccnc3c2O)CC1` (stereo unspecified), the “Ratio IC50” value [1] is reported as 0.9.
With `Oc1c(CN2CCCC2)cc(Cl)c2cccnc12` the “Ratio IC50” value [2] was 3.8.
In the case of `Oc1c(CN2CCCCC2)cc(Br)c2cccnc12`, the “Ratio IC50” value [1] is reported as 10.8 and the “Ratio IC50” value [2] is reported as 3.2.
With `CCOCc1cc(CN2CCCCC2)c(O)c2ncccc12` the “Ratio IC50” value [2] was 6.
With `Oc1c(CN2CCc3ccccc3C2)ccc2cccnc12` the IC50 ([5]; read-out: IC50) was 2.59 µM, the “Ratio IC50” value [3] was 1.5 and the “Ratio IC50” value [2] was 2.
For `Oc1ccc(CN2CCCC2)c2cccnc12`, the “Ratio IC50” value [1] was 1.5.
With `COCc1cc(CN2CCOCC2)c(O)c2ncccc12` the “Ratio IC50” value [1] was 1.7, the “Ratio IC50” value [3] was 1.1 and the “Ratio IC50” value [2] was 2.8.
In the case of `CN1CCN(Cc2cc(Cl)c3cccnc3c2O)CC1`, the “Ratio IC50” value [2] is reported as 2.3.
In the case of `COCc1cc(CN2CCN(C)CC2)c(O)c2ncccc12`, the “Ratio IC50” value [2] is reported as 2.9.
In the case of `CCOC(=O)C1CCN(Cc2cc(Cl)c3cccnc3c2O)CC1`, the “Ratio IC50” value [2] is reported as 4.1.
In the case of `CCN(CC)Cc1cc(Cl)c2cccnc2c1O`, the “Ratio IC50” value [2] is reported as 6.2.
In the case of `CCCOCc1cc(CN2CCN(c3ccccc3)CC2)c(O)c2ncccc12`, the “Ratio IC50” value [3] is reported as 1.7 and the “Ratio IC50” value [2] is reported as 2.4.
With `Oc1c(C(c2ccccc2)N2CCCCC2)cc(Cl)c2cccnc12` (stereo unspecified) the “Ratio IC50” value [1] was 1.1.
With `CC1CCN(Cc2cc(COC(C)C)c3cccnc3c2O)CC1` the “Ratio IC50” value [2] was 4.1.
In the case of `CCOCc1cc(CN2CCC(C)CC2)c(O)c2ncccc12`, the “Ratio IC50” value [3] is reported as 1.5 and the “Ratio IC50” value [2] is reported as 5.
For `Oc1c(C(c2ccncc2)N2CCOCC2)ccc2cccnc12` (stereo unspecified), the “Ratio IC50” value [3] was 1.4.
With `Oc1c(C(c2cccs2)N2CCCCC2)ccc2cccnc12` (stereo unspecified) the “Ratio IC50” value [1] was 0.8.
With `Oc1ccc(CN2CCN(c3ccccc3)CC2)c2cccnc12` the “Ratio IC50” value [1] was 0.9.
In the case of `Oc1c(C(c2cccnc2)N2CCOCC2)cc(Cl)c2cccnc12` (stereo unspecified), the “Ratio IC50” value [1] is reported as 1.6.
With `Oc1c(C(c2ccccn2)N2CCOCC2)cc(Cl)c2cccnc12` (stereo unspecified) the “Ratio IC50” value [1] was 1.6.
With `CN1CCN(C(c2cccnc2)c2ccc3cccnc3c2O)CC1` (stereo unspecified) the “Ratio IC50” value [1] was 1.5.
In the case of `CN1CCN(Cc2ccc3cccnc3c2O)CC1`, the “Ratio IC50” value [2] is reported as 2.3.
For `CCOCc1cc(CN2CCOCC2)c(O)c2ncccc12`, the “Ratio IC50” value [1] was 1.9 and the “Ratio IC50” value [2] was 4.1.
For `COCc1cc(CN2CCCCC2)c(O)c2ncccc12`, the “Ratio IC50” value [3] was 1.3 and the “Ratio IC50” value [2] was 6.3.
For `Oc1c(C(c2ccccn2)N2CCCC2)ccc2cccnc12` (stereo unspecified), the “Ratio IC50” value [2] was 4.4.
In the case of `CN1CCN(Cc2cnc3ccccc3c2O)CC1`, the “Ratio IC50” value [1] is reported as 1.99.
In the case of `CCN1CCN(C(c2cccs2)c2ccc3cccnc3c2O)CC1` (stereo unspecified), the “Ratio IC50” value [1] is reported as 0.6.
In the case of `Oc1c(CN2CCCCC2)ccc2cccnc12`, the “Ratio IC50” value [2] is reported as 4.1.
With `Oc1c(C(c2ccncc2)N2CCCC2)ccc2cccnc12` (stereo unspecified) the “Ratio IC50” value [1] was 1.6.
With `CCCOCc1cc(CN2CCN(C)CC2)c(O)c2ncccc12` the “Ratio IC50” value [3] was 1.7 and the “Ratio IC50” value [2] was 3.
For `COCc1cc(CN2CCCC2)c(O)c2ncccc12`, the “Ratio IC50” value [3] was 3 and the “Ratio IC50” value [2] was 13.1.
With `Oc1ccccc1CN1CCNCC1` the IC50 ([6]; read-out: IC50) was over 100 µM and the IC50 ([7]; read-out: IC50) was over 100 µM.
In the case of `CC(C)OCc1cc(CN2CCCCC2)c(O)c2ncccc12`, the “Ratio IC50” value [3] is reported as 1.3 and the “Ratio IC50” value [2] is reported as 3.9.
With `CC(C)OCc1cc(CN2CCOCC2)c(O)c2ncccc12` the “Ratio IC50” value [2] was 2.5.
With `Oc1c(C(c2ccccn2)N2CCCC2)cc(Cl)c2cccnc12` (stereo unspecified) the “Ratio IC50” value [2] was 3.7.
